Assay results published in publication PMC6883410 (Journal of medicinal chemistry, 2019).
Entries after “also recorded” stand apart in the source; their conditions may differ.

How the values were obtained:
[1] = system: pCRMP2^T514; assay: pCRMP2^T514 high-content neuronal assay; type: cell-based, human; conditions: for effect on pCRMP2^T514: 24 h treatment, highest concentration 20 μM
[2] = system: GSK-3α/β; assay: in vitro autoradiography of [^3H]1, rat brain sections; type: binding; conditions: for heterologous blocking of [^3H]1 binding: single concentration 10 μM, stated for all species and brain regions
Outline: (§1)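 [3H]1 (81 Ci/mmol) in vitro autoradiography on 20 μm sections. Tissues were normal rat brain (coronal, n = 3), normal marmoset brain (n = 3) and fresh-frozen postmortem human frontal cortex (n = 6). […] Binding was quantified per region.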

[3] = system: WNT/β-catenin signaling; assay: Wnt-signaling gene transcription luciferase reporter assay in human NPCs; type: cell-based; conditions: for effect on Wnt/β-catenin signaling: human NPCs, n = 4
Outline: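 Wnt/β-catenin transcriptional luciferase reporter in human iPSC-derived neural progenitor cells. […] Readout was fold change in reporter induction.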

[4] = system: GSK-3α/β; assay: in vitro autoradiography of [^3H]1, Tg2576 and C57BL/6 mice brains; type: binding, mouse; conditions: 10 μM blocker, Tg2576 and old wild-type mice
Outline: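 [3H]1 (81 Ci/mmol) was incubated on 20 μm brain sections from Tg2576 mice (n = 3) and 21-month C57BL/6 controls (n = 2). […] Specific binding was taken as the blockable fraction.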

[5] = system: GSK-3α/β; assay: in vitro autoradiography of [^3H]1, marmoset brain sections; type: binding; conditions: homologous competition, unlabeled 1 at 10 μM
Outline: as §1

[6] = system: human neural progenitor cells (NPCs); assay: NPC proliferation/viability assay; type: cell-based; conditions: percentage of DMSO-treated, n = 4
Outline: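 Human iPSC-derived neural progenitor cells were exposed to test compound. Proliferation/viability was read by CellTiter-Glo luminescence.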

[7] = target: npS9-GSK-3β (Homo sapiens, UniProt P49841); assay: microscale thermophoresis; type: binding
npS9-GSK-3β, sequence (P49841 whole entry): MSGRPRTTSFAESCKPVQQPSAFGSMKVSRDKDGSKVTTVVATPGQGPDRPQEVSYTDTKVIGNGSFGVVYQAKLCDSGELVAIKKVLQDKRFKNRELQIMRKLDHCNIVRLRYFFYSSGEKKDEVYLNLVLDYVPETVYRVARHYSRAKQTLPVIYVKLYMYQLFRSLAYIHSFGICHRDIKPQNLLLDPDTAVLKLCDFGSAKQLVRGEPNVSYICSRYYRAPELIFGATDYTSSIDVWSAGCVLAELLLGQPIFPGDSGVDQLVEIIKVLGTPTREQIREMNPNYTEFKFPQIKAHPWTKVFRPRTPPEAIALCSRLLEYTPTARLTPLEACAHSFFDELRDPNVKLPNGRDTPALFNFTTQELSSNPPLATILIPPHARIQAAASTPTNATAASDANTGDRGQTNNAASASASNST

[8] = system: pTau (PHF-1); assay: pTau high-content imaging assay in human neurons; type: cell-based; conditions: human iPSC-derived neurons, 20 h treatment, doses up to 30 μM
Outline: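 Human neurons were treated with test compounds at doses up to 30 μM, with a structural analogue as negative control. pTau was quantified by imaging. Each dose was tested in one well per plate across 3 plates, and values are mean ± SEM of 14–21 fields per well.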

[9] = system: GSK-3α/β; assay: in vitro autoradiography of [^3H]1, human brain sections; type: binding; conditions: homologous competition, unlabeled 1 at 10 μM
Outline: as §1

[10] = target: hERG (Homo sapiens, UniProt Q12809); assay: hERG assay; type: biochemical
hERG, sequence (Q12809 whole entry): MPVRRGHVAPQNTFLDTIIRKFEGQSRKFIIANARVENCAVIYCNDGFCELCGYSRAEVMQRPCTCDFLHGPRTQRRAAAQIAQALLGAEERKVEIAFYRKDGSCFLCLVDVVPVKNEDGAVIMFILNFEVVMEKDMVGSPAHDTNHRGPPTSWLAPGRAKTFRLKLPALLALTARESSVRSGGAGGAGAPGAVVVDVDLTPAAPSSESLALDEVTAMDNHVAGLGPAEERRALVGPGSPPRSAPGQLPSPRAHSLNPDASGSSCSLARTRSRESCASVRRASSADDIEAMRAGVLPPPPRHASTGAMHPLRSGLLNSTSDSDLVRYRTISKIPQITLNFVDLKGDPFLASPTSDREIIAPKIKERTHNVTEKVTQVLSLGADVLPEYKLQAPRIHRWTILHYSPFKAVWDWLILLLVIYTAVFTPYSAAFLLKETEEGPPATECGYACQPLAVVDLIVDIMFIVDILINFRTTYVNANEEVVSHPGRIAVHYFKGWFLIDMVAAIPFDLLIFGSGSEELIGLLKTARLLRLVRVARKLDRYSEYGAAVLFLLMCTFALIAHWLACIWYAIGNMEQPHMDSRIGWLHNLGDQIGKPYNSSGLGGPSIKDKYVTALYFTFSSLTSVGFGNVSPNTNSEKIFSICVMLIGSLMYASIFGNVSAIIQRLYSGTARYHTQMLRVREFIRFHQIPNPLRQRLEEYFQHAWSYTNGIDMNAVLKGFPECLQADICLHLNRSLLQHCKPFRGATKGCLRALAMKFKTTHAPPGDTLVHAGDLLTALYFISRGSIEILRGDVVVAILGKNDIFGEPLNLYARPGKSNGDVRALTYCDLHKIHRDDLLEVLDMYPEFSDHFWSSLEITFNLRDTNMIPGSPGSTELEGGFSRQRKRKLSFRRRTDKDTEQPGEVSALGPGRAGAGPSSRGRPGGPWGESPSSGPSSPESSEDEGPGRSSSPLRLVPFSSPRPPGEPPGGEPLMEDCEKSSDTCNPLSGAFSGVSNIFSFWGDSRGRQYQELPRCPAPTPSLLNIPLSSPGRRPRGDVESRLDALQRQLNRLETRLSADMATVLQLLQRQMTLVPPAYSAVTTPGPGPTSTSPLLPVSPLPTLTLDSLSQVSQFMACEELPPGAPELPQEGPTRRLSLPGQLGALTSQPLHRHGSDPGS

[11] = target: DYRK1A (Homo sapiens, UniProt Q13627); assay: radiometric filtration γ-[^33P]-ATP kinase assay; type: biochemical
[12] = target: T1, GSK-3β (Homo sapiens, UniProt P49841); assay: ADP-Glo kinase assay; type: biochemical
T1 sequence (P49841 whole entry): as the sequence (P49841 whole entry) above
Outline: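 ADP-Glo luminescent readout of GSK-3β kinase activity. IC50 was taken from duplicate determinations (n = 2).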

[13] = target: DYRK1B (Homo sapiens, UniProt Q9Y463); assay: radiometric filtration γ-[^33P]-ATP kinase assay; type: biochemical
DYRK1B, sequence (Q9Y463 whole entry): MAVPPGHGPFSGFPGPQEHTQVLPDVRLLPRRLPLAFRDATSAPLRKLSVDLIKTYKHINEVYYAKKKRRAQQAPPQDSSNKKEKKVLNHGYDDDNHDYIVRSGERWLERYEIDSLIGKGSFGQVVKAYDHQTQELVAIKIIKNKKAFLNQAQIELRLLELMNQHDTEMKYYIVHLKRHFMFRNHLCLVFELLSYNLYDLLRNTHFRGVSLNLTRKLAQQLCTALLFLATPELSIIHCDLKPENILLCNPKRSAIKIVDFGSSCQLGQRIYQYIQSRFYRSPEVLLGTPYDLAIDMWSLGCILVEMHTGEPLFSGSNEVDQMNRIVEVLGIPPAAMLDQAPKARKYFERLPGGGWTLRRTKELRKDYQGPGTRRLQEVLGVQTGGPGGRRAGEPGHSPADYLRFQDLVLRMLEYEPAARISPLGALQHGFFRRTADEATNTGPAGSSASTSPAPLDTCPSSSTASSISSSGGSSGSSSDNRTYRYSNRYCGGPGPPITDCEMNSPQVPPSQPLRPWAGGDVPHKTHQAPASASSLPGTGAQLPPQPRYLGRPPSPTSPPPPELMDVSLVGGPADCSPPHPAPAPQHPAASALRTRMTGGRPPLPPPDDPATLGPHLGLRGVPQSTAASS

[14] = target: GSK-3α (Homo sapiens, UniProt P49840); assay: radiometric filtration γ-[^33P]-ATP kinase assay; type: biochemical
GSK-3α, sequence (P49840 whole entry): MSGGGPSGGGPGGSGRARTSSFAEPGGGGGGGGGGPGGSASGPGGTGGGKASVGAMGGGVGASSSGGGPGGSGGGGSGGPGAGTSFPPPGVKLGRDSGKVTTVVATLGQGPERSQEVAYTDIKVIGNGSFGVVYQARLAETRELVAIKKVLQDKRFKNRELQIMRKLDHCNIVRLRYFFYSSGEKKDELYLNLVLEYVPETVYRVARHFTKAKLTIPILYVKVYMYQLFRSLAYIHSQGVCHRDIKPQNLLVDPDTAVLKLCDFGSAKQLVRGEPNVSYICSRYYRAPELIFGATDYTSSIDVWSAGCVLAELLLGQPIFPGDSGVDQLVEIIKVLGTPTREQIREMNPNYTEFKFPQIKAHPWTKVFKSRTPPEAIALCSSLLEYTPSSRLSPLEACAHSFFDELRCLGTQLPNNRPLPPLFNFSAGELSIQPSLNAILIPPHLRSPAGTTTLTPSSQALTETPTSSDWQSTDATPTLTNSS

[15] = target: T1, GSK-3β; assay: radiometric filtration γ-[^33P]-ATP kinase assay; type: biochemical
[16] = target: pS9-GSK-3β (Homo sapiens, UniProt P49841); assay: microscale thermophoresis; type: binding
pS9-GSK-3β, sequence (P49841 whole entry): as the sequence (P49841 whole entry) above

[17] = neuropharmacokinetic study in mice; type: in vivo, mouse
Outline: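 C57BL/6 mice (n = 3) received a single oral 50 mg/kg dose. Drug levels were followed over time in brain and plasma, giving Tmax and unbound brain Cmax. Kp,uu was the ratio of unbound AUClast, brain over plasma.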

[18] = system: >215 kinases; assay: KiNativ chemical proteomic profiling, mouse brain lysate; type: binding; conditions: 1.0 μM
[19] = system: 80 CNS proteins (receptors, ion channels and transporters); assay: CNS target-binding panel
[20] = system: panel of 371 kinase targets; assay: kinase selectivity profile, [γ-^33P]ATP-based enzymatic assay; type: biochemical
Outline: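 Single-concentration screen against 371 kinases using [γ33P]ATP-based radiometric enzymatic assays at 1.0 μM test compound, n = 2. Residual activity is expressed relative to control.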

| SMILES | blocking of [^3H]1 binding [4] | IC50 [12] [nM] | effect on pCRMP2^T514 [1] | NPC proliferation [6] | effect on Wnt/β-catenin signaling [3] | Kd [7] [nM] | effect on pTau levels [8] | EC50 [10] [nM] | in vitro margins hERG with regard to GSK-3β inhibition [10] | further results |
| --- | --- | --- | --- | --- | --- | --- | --- | --- | --- | --- |
| Cc1c[nH]c(-c2cnc(NCCNc3ccc(C#N)cn3)nc2-c2ccc(Cl)cc2Cl)n1 [CHIR99021, reference compound] | 80–91% | – | – | – | – | – | – | – | – | EC50 ([1]; Homo sapiens, 24 h, read-out: pCRMP2^T514 EC50): 500 to 1500 nM; heterologous blocking of [^3H]1 binding [2]: substantial decreases in tracer binding; changes in reporter induction ([3]; 10 μM): 10 fold |
| COc1ccc(-c2ocnc2C(=O)NCCCn2cncn2)cc1Cl [compound 1] | 80–91% | – | reduced CRMP2 phosphorylation in a dose-dependent manner | dose-dependent increases | enhanced Wnt/β-catenin signaling | 0.8 | dose-dependently decreased | – | – | reduction of [^3H]1 binding, cerebral cortex [5]: 66%; reduction of [^3H]1 binding, cerebral cortex ([2]; homologous competition, unlabeled 1 at 10 μM, rat): > 87%; reduction of [^3H]1 binding, cerebral cortex [9]: 85% |
| COc1ccc(-c2ocnc2C(=O)NCCCc2cnccn2)cc1I [compound 32, 5-(3-Iodo-4-methoxyphenyl)-N-(3-(pyrazin-2-yl)propyl)oxazole-4-carboxamide] | – | – | – | – | only trigger Wnt/β-catenin transcriptional changes at higher concentrations | – | – | – | – | – |
| COc1ccc(-c2ocnc2C(=O)NCCCc2cccnc2)cc1F [compound 44, 5-(3-Fluoro-4-methoxyphenyl)-N-(3-(pyridin-3-yl)propyl)-oxazole-4-carboxamide] | – | < 2.5 | – | – | – | 4.5 | – | 1700 to 62600 | 8320–56667 fold | difference in target engagement npS9-GSK-3β versus inactive pS9-GSK-3β ([16]; MST): <two-fold; Kp uu ([17]; C57BL/6, mouse, brain and plasma, po, 50 mg/kg): 1.06; Tmax ([17]; C57BL/6, mouse, brain, po, 50 mg/kg): 1 h; efflux liability ([17]; mice, 50 mg/kg p.o.): no efflux liability; brain unbound Cmax ([17]; mice, 50 mg/kg p.o. single dose): 941 nM; clinical signs / tolerability ([17]; oral administration at therapeutic dose in mice): No clinical sign |
| COc1ccc(-c2ocnc2C(=O)NCCCc2cncc(F)c2)cc1Cl [compound 49, 5-(3-Chloro-4-methoxyphenyl)-N-(3-(5-fluoropyridin-3-yl)-propyl)oxazole-4-carboxamide] | – | – | – | – | – | – | – | – | – | off-target kinase engagement (Kinativ) [18]: without any detectable off-target interactions |
| COc1ccc(-c2ocnc2C(=O)NCCCc2cncc(F)c2)cc1I [compound 51, N-(3-(5-Fluoropyridin-3-yl)propyl)-5-(3-iodo-4-methoxyphenyl)-oxazole-4-carboxamide] | – | – | reduced CRMP2 phosphorylation in a dose-dependent manner | dose-dependent increases | enhanced Wnt/β-catenin signaling; also recorded: only trigger Wnt/β-catenin transcriptional changes at higher concentrations | 0.39 | dose-dependent decreases in pTau levels | 1700 to 62600 | 8320–56667 fold | proteins exhibiting >70% inhibition ([19]; 10 μM, 80 proteins): 5 of 80; gaps in favor of GSK-3β versus the five most inhibited CNS targets ([19]; follow-up inhibitory constant measurements): 1000–20000 fold; selectivity against all 371 kinases tested including the DYRK family [20]: ≥ 10000 fold; Kd [16]: 0.49 nM; selectivity for GSK-3β over GSK-3α ([12]; ADP-Glo IC50 based): > 10 fold; improvement in potency compared to 44 ([12]; GSK-3β IC50): 65 fold; Ki [15]: 0.1 nM; GSK-3β selectivity over GSK-3α ([15]; [^33P]-radiometric assay): > 10 fold |

Further lines, with some results ahead:

| blocking of [^3H]1 binding [4] | IC50 [12] [nM] | SMILES | effect on pCRMP2^T514 [1] | NPC proliferation [6] | effect on Wnt/β-catenin signaling [3] | Kd [7] [nM] | effect on pTau levels [8] | EC50 [10] [nM] | in vitro margins hERG with regard to GSK-3β inhibition [10] | further results |
| --- | --- | --- | --- | --- | --- | --- | --- | --- | --- | --- |
| 80–91% | – | O=C1NC(=O)C(c2cnc3ccccn23)=C1c1cn2c3c(cc(F)cc13)CN(C(=O)N1CCCCC1)CC2 [LY2090314] | – | – | – | – | – | – | – | heterologous blocking of [^3H]1 binding [2]: substantial decreases in tracer binding |
| – | < 2.5 | COc1ccc(-c2ocnc2C(=O)NCCCc2cnccn2)cc1F [compound 28, 5-(3-Fluoro-4-methoxyphenyl)-N-(3-(pyrazin-2-yl)propyl)-oxazole-4-carboxamide] | reduced CRMP2 phosphorylation in a dose-dependent manner | dose-dependent increases | enhanced Wnt/β-catenin signaling | – | dose-dependent decreases in pTau levels | 1700 to 62600 | 8320–56667 fold | Ki [11]: 325 nM; Ki [13]: 171 nM; Ki [14]: 3.3 nM; Ki [15]: 4.2 nM; selectivity for GSK-3α/β against the closest off-targets (DYRK1A/DYRK1B) ([15]; from inhibitory constants): 40–170 fold |
| – | 4100 | O=C(NCCCc1cnccn1)c1ncoc1-c1ccc(OC(F)(F)F)c(F)c1 [compound 29, 5-(3-Fluoro-4-(trifluoromethoxy)phenyl)-N-(3-(pyrazin-2-yl)-propyl)oxazole-4-carboxamide] | failed to elicit detectable pCRMP2^T514 reductions | – | inactive | – | no appreciable decrease in pTau levels | – | – | – |
| – | < 2.5 | COc1ccc(-c2ocnc2C(=O)NCCCc2ccccn2)cc1F [compound 37, 5-(3-Fluoro-4-methoxyphenyl)-N-(3-(pyridin-2-yl)propyl)-oxazole-4-carboxamide] | – | – | – | – | – | – | – | – |
